{"source": "ChEMBL document CHEMBL3351274", "about": "“Sensitization of tumor necrosis factor-related apoptosis-inducing ligand (TRAIL)-resistant primary prostate cancer cells by isoegomaketone from Perilla frutescens” (J Nat Prod, 2014)", "key": {"[1]": {"assay": "Induction of apoptosis in human RC-58T/h/SA#4 cells assessed as accumulation at Sub-G1 phase at 20 uM after 24 hrs by annexin-V/propidium iodide staining-based flow cytometry (reference value: 4.8%)", "assay_type": "functional"}, "[2]": {"assay": "Induction of apoptosis in human RC-58T/h/SA#4 cells assessed as p53 expression at 20 uM after 3 hrs by immunoblotting analysis relative to untreated control", "assay_type": "functional", "procedure,_shortened": "(§1)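 RC-58T/h/SA#4 cells seeded at 5 × 10^4 cells/mL and cultured 24 h, then given compound across a concentration series or at fixed dose over a time course. Lysates were quantified by BCA. 10 μg protein/lane run on 12% SDS-PAGE and transferred to nitrocellulose. Blots probed for p53, CHOP and β-actin with HRP secondary and ECL.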"}, "[3]": {"assay": "Induction of apoptosis in human RC-58T/h/SA#4 cells assessed as CHOP expression at 20 uM after 18 hrs by immunoblotting analysis relative to untreated control", "assay_type": "functional", "procedure,_shortened": "as §1"}, "[4]": {"species_on_record": "Homo sapiens", "assay": "Induction of apoptosis in human RC-58T/h/SA#4 cells assessed as p53 expression after 3 to 24 hrs by immunoblotting analysis relative to untreated control", "assay_type": "functional, cell-based", "procedure,_shortened": "as §1"}, "[5]": {"species_on_record": "Homo sapiens", "assay": "Sensitization of TRAIL-induced cytotoxicity against human RC-58T/h/SA#4 cells assessed as cell viability at 5 to 20 uM after 24 hrs by SRB assay", "assay_type": "functional, cell-based", "procedure,_shortened": "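Cells seeded at 5 × 10^4 cells/mL, grown in DMEM with 10% FBS, and given the compound with or without 100 ng/mL TRAIL for 24 h at 37 °C, 5% CO2. RWPE-1 tested at 20 μM. Cells fixed in 12% TCA for 1 h at 4 °C, stained 1 h with 0.4% SRB, washed in 1% acetic acid, dye dissolved in 10 mM Tris and absorbance read. Three experiments, means ± SD.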"}, "[6]": {"species_on_record": "Homo sapiens", "assay": "Induction of apoptosis in human RC-58T/h/SA#4 cells assessed as AIF level in mitochondria at 20 uM after 24 hrs by immunoblotting analysis relative to untreated control", "assay_type": "functional, cell-based", "procedure,_shortened": "(§2)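 Cells grown in DMEM/10% FBS at 37 °C, 5% CO2, then treated 24 h with compound (20 μM) with or without TRAIL (100 ng/mL). Whole lysates were used for Bax and Bcl-2. Cytosolic and mitochondrial fractions were prepared with a mitochondria isolation kit for AIF and cytochrome c. Blotting used 10 μg protein/lane, 12% SDS-PAGE, nitrocellulose, overnight primary antibody at 4 °C and ECL detection.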"}, "[7]": {"assay": "Sensitization of TRAIL-induced apoptosis in human RC-58T/h/SA#4 cells assessed as procaspase-3 activation at 20 uM after 24 hrs by immunoblotting analysis relative to untreated control", "assay_type": "functional", "procedure,_shortened": "(§3)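 Cells seeded at 5 × 10^4 cells/mL and cultured 24 h, then given 20 μM compound and/or 100 ng/mL TRAIL for 24 h. Whole-cell lysate made in Tris/NaCl/EDTA/NaF/pyrophosphate/PMSF/aprotinin buffer, 30 min on ice, protein measured by BCA. 12% SDS-PAGE at 10 μg/lane, nitrocellulose blot, primary antibodies (caspase-3, -8, -9, Bax, Bcl-2, PARP) overnight at 4 °C, HRP secondary, ECL.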"}, "[8]": {"assay": "Sensitization of TRAIL-induced apoptosis in human RC-58T/h/SA#4 cells assessed as accumulation at Sub-G1 phase at 20 uM after 24 hrs by annexin-V/propidium iodide staining-based flow cytometry (reference value: 4.8%)", "assay_type": "functional"}, "[9]": {"species_on_record": "Homo sapiens", "assay": "Induction of apoptosis in human RC-58T/h/SA#4 cells assessed as p53 expression at 2.5 to 40 uM by immunoblotting analysis relative to untreated control", "assay_type": "functional, cell-based", "details": "TDE = time-dependent effect", "procedure,_shortened": "as §1"}, "[10]": {"species_on_record": "Homo sapiens", "assay": "Induction of apoptosis in human RC-58T/h/SA#4 cells assessed as DR5 expression at 20 uM by immunoblotting analysis relative to untreated control", "assay_type": "functional, cell-based", "details": "TDE = time-dependent effect"}, "[11]": {"assay": "Induction of apoptosis in human RC-58T/h/SA#4 cells assessed as procaspase-9 activation at 20 uM after 24 hrs by immunoblotting analysis relative to untreated control", "assay_type": "functional", "procedure,_shortened": "as §3"}, "[12]": {"assay": "Induction of apoptosis in human RC-58T/h/SA#4 cells assessed as Bax activation at 20 uM after 24 hrs by immunoblotting analysis relative to untreated control", "assay_type": "functional", "procedure,_shortened": "as §2"}, "[13]": {"assay": "Induction of apoptosis in human RC-58T/h/SA#4 cells assessed as CHOP expression at 20 uM after 6 hrs by immunoblotting analysis relative to untreated control", "assay_type": "functional", "procedure,_shortened": "as §1"}, "[14]": {"assay": "Induction of apoptosis in human RC-58T/h/SA#4 cells assessed as DR5 expression at 20 uM after 3 hrs by immunoblotting analysis relative to untreated control", "assay_type": "functional"}, "[15]": {"assay": "Sensitization of TRAIL-induced apoptosis in human RC-58T/h/SA#4 cells assessed as procaspase-9 activation at 20 uM after 24 hrs by immunoblotting analysis relative to untreated control", "assay_type": "functional", "procedure,_shortened": "as §3"}, "[16]": {"assay": "Induction of apoptosis in human RC-58T/h/SA#4 cells assessed as DR5 expression at 20 uM after 6 hrs by immunoblotting analysis relative to untreated control", "assay_type": "functional"}, "[17]": {"assay": "Induction of apoptosis in human RC-58T/h/SA#4 cells assessed as CHOP expression at 40 uM after 24 hrs by immunoblotting analysis relative to untreated control", "assay_type": "functional", "procedure,_shortened": "as §1"}, "[18]": {"species_on_record": "Homo sapiens", "assay": "Sensitization of TRAIL-induced apoptosis in human RC-58T/h/SA#4 cells assessed as cytochrome C level in mitochondria at 20 uM after 24 hrs by immunoblotting analysis relative to untreated control", "assay_type": "functional, cell-based", "procedure,_shortened": "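Cells given 20 μM compound and/or 100 ng/mL TRAIL for 24 h. Mitochondrial and cytosolic fractions prepared with a mitochondria isolation kit. Fractions resolved by 12% SDS-PAGE at 10 μg/lane and immunoblotted with anti-cytochrome c or anti-AIF overnight at 4 °C, then HRP secondary and ECL detection.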"}, "[19]": {"assay": "Induction of apoptosis in human RC-58T/h/SA#4 cells assessed as DR5 expression at 20 uM after 24 hrs by immunoblotting analysis relative to untreated control", "assay_type": "functional"}, "[20]": {"assay": "Induction of apoptosis in human RC-58T/h/SA#4 cells assessed as p53 expression at 40 uM after 24 hrs by immunoblotting analysis relative to untreated control", "assay_type": "functional", "procedure,_shortened": "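RC-58T/h/SA#4 cells (DMEM, 10% FBS, 37 °C, 5% CO2) exposed to the compound over a concentration range or time course. Lysates run on 12% SDS-PAGE at 10 μg protein/lane, transferred to nitrocellulose and blocked with BSA. Blots probed overnight at 4 °C with anti-p53, then HRP secondary antibody, ECL detection; β-actin as loading control.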"}, "[21]": {"assay": "Induction of apoptosis in human RC-58T/h/SA#4 cells assessed as p53 expression at 20 uM after 18 hrs by immunoblotting analysis relative to untreated control", "assay_type": "functional", "procedure,_shortened": "as §1"}, "[22]": {"species_on_record": "Homo sapiens", "assay": "Sensitization of TRAIL-induced apoptosis in human RC-58T/h/SA#4 cells assessed as cell viability at 20 uM after 24 hrs by SRB assay in presence of NAC"}, "[23]": {"assay": "Induction of apoptosis in human RC-58T/h/SA#4 cells assessed as DR4 expression at 40 uM after 24 hrs by immunoblotting analysis relative to untreated control", "assay_type": "functional"}, "[24]": {"species_on_record": "Homo sapiens", "assay": "Induction of apoptosis in human RC-58T/h/SA#4 cells assessed as DR5 expression after 24 hrs by immunoblotting analysis relative to untreated control", "assay_type": "functional, cell-based"}}, "note": "Activity calls are given as the source filed them. The rule behind the calls is not given here.", "data": [{"smiles": "CC(C)/C=C/C(=O)c1ccoc1", "values": [{"measurement": "Activity", "setting": "[1]", "result": 10.1, "unit": "%"}, {"measurement": "Ratio", "setting": "[2]", "result": 1}, {"measurement": "Ratio", "setting": "[3]", "result": 2}, {"measurement": "Activity", "setting": "[4]", "result": "Dose-dependent effect"}, {"measurement": "Activity", "setting": "[5]", "result": "Active"}, {"measurement": "Ratio", "setting": "[6]", "result": 1.2}, {"measurement": "Ratio", "setting": "[7]", "result": 0.4}, {"measurement": "Activity", "setting": "[8]", "result": 18, "unit": "%"}, {"measurement": "Activity", "setting": "[9]", "result": "tde"}, {"measurement": "Activity", "setting": "[10]", "result": "tde"}, {"measurement": "Ratio", "setting": "[11]", "result": 0.8}, {"measurement": "Ratio", "setting": "[12]", "result": 1.5}, {"measurement": "Ratio", "setting": "[13]", "result": 1}, {"measurement": "Ratio", "setting": "[14]", "result": 1.2}, {"measurement": "Ratio", "setting": "[15]", "result": 0.5}, {"measurement": "Ratio", "setting": "[16]", "result": 1.3}, {"measurement": "Ratio", "setting": "[17]", "result": 2}, {"measurement": "Ratio", "setting": "[18]", "result": 0.5}, {"measurement": "Ratio", "setting": "[19]", "result": 1.2}, {"measurement": "Ratio", "setting": "[20]", "result": 2.4}, {"measurement": "Ratio", "setting": "[21]", "result": 2.2}, {"measurement": "Activity", "setting": "[22]", "result": "inactive"}, {"measurement": "Ratio", "setting": "[23]", "result": 1.1}, {"measurement": "Activity", "setting": "[24]", "result": "Dose-dependent effect"}]}]}
